This excerpt belongs to a sample that is enriched for hits.
CHOP UPR activ: apoptotic UPR (CHOP) activation; 330,000 tested, 0.34% active; activation, % at 10 µM; CHO-CHOP luciferase reporter, luminescence; percent of tunicamycin response over DMSO baseline; AID 449763;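 active means at 10 µM dose, activation of 40% or more, normalized to positive control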;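 further: 100% = tunicamycin at 10 µg/mL and 0% = DMSO alone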
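Test system: CHO-CHOP cells, stable luciferase reporter of PERK-eIF2a-CHOP signalling | Quantity: 500 CHO-CHOP cells per well | Buffer or medium: F12 plus 10% serum | Compound dosing: 10 µM single point, 0.5% DMSO | Schedule: 6 h compound treatment, 37 °C | Signal: Luciferase luminescence | Control set: Tunicamycin high control, DMSO low control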
UPR XBP1 act: adaptive UPR (XBP1) activation; CHO-XBP1 luciferase reporter, IRE1-XBP1 UPR activation, luminescence; percent of tunicamycin response, DMSO as zero; activation, % at 20 µM; 330,000 tested, 0.33% active;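 active means versus positive control, 20 µM dose yields 30% or more activation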;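 further: 100% = tunicamycin at 10 µg/mL and 0% = DMSO only wells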
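assay system = CHO-XBP1 luciferase reporter cells | amount = 1000 cells/well | buffer or medium = F12 plus 10% FBS | compound dosing = single point, 20 µM final compound, 1% DMSO | incubation = 16-18 h cell attachment at 37 °C, then 6 h compound exposure | detection = Steady-Glo luminescence read | controls = tunicamycin 10 µg/mL and vehicle-only wells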
TLR9-MyD88 block: inhibitors of human TLR9-MyD88 binding; Q9NR96+Q99836; 340,000 tested, 0.21% active; CHO BLA complementation TLR9-MyD88, CCF4 FRET ratio; inhibition, % at 4.98 µM;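 active means inhibition above the mean over all tested compounds plus 3 SD, cut at about 21% in these data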;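 further: 0% = DMSO only wells and 100% = clavulanate BLA inhibitor control wells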
NOD2-RIPK2 inh: inhibitors of human NOD2-RIPK2 interaction; O43353; CHO BLA complementation NOD2-RIPK2, CCF4 ratio; inhibition, % at 4.98 µM; 360,000 tested, 0.38% active; in the data active means inhibition above about 21%;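 further: 0% = vehicle only and 100% = reference blocker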
Target sequence (O43353 whole entry, looked up): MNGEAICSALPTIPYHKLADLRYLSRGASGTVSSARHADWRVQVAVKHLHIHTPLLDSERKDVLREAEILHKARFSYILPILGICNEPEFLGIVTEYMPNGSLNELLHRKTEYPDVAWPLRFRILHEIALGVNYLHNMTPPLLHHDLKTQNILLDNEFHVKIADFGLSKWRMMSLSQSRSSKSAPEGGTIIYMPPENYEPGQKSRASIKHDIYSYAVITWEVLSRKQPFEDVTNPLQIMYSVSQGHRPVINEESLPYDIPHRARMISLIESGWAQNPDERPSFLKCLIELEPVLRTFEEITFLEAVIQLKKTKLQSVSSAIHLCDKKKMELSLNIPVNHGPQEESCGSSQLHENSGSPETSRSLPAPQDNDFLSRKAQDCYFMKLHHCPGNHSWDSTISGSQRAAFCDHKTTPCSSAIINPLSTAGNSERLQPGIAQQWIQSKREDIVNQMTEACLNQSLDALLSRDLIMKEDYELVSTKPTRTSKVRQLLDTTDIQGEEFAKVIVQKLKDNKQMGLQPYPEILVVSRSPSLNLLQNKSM
TLR4-MyD88 BLA: inhibitors of human TLR4-MyD88 binding; O00206+Q99836; HeLa CL3-4 TLR4/MyD88 BLA complementation, FRET ratio; inhibition, % at 8.4 µM; 200,000 tested, 0.18% active; AID 861; in the data active means inhibition above about 25%;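 further: 0% = vehicle and 100% = reference inhibitor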
CHOP inh: inhibitors of CHOP induction in ER stress response; 220,000 tested, 3.8% active; inhibition, % at 10 µM; AID 2732; CHO-K1 CHOP-promoter luciferase, tunicamycin-induced, 15-18 h;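 active means compounds that reduced the stress-induced luciferase reporter signal by more than about 70% of percent inhibition, limit read from the data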;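 further: 0% = tunicamycin plus vehicle and 100% = wells without tunicamycin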
CHOP confirm: confirmation of CHOP induction inhibitors; shares compounds with CHOP inh; CHO-CHOP promoter luciferase reporter, tunicamycin-induced, luminescence; inhibition, % at 10 µM; 2,100 tested, 45% active;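 active means mean of three repeat readings of reporter signal inhibition above a set limit, cut at about 70% in these data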;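 further: 0% = tunicamycin plus vehicle and 100% = wells lacking tunicamycin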
The depositor's hits bear a star; . = no result given.

SMILES	CHOP UPR activ	UPR XBP1 act	TLR9-MyD88 block	NOD2-RIPK2 inh	TLR4-MyD88 BLA	CHOP inh	CHOP confirm
O=c1c2c([N+](=O)[O-])cc([N+](=O)[O-])cc2sn1-c1ccc(Br)cc1	2	-1	4	-3	-19	97*	12
COC(=O)c1sccc1NC(=O)c1cc(-c2ccc(C)cc2)nc2ccccc12	1	0	2	-8	7	-24	.
CC(C)(C)c1cc(OC(=O)c2ccccc2F)ccc1O	1	0	2	-10	-6	105*	17
COc1ccc(C(=O)NC2CC(C)(C)NC(C)(C)C2)cc1S(=O)(=O)N1CCOCC1	.	.	3	4	.	.	.
Cc1cc(NC(=O)COC(=O)COc2ccc(Cl)c(C)c2)no1	.	.	-16	-7	.	.	.
N#Cc1ccc(NC(=S)NC(=O)C2CC2)cc1	.	.	10	-4	.	.	.
Cc1cc(OCC(=O)NCc2nc(-c3ccccc3)no2)c(C)cc1Br	-4	-1	-1	-9	2	62	.
CC(C)NC(=O)Cn1nnc(-c2ccccc2)c1COc1ccc2ccccc2c1	.	.	.	9	.	.	.
C/C(=N\Nc1ncc(Br)cn1)c1cccc([N+](=O)[O-])c1	4	4	4	-9	.	.	.
O=c1c2nncn2c2cccnc2n1CCNc1ncc(C(F)(F)F)cc1Cl	-1	-1	-1	10	.	5	.
CCCCCCCCNC(=O)/C(C#N)=C/c1ccc2c(c1)OCCO2	-2	3	-4	-11	-11	23	.
CCCCOC(=O)/C=C\C(=O)OCCCC	3	-2	-5	9	.	-16	.
CC(=O)Nc1sc2c(c1CN1CCCC1)CCCC2	1	-1	-9	0	.	14	.
N#CC(c1ccccc1)C(CC(=NO)c1ccccc1)c1ccccc1 (configuration not stated)	.	.	1	6	.	.	.
CC(C)(C)c1cc(C(=O)NNc2cc(C(F)(F)F)ccc2Cl)n(Cc2ccccc2)n1	2	4	-1	2	.	36	.
N#Cc1nc(Cc2ccccc2)oc1NCc1cccnc1	-2	1	6	-12	11	-16	.
CCOC(=O)C1CCCN(Cc2ccc(-c3ccccc3)cc2)C1 (configuration not stated)	2	-6	-7	7	.	.	.
O=C(Nc1ccccc1Cl)c1ccccc1Oc1ccc(C(F)(F)F)cc1[N+](=O)[O-]	-3	1	-2	-1	6	105*	81*
O=c1[nH]c(=S)[nH]c(O)c1N=Nc1ccc(-c2ccccc2)cc1[N+](=O)[O-]	.	.	.	.	-6	102*	42
COc1ccc(S(=O)(=O)N2CCN(c3cnccn3)CC2)cc1OC	1	2	-6	-11	.	.	.
CCOC(=O)c1c(NC(=O)C2=C(C)NC(=S)NC2c2ccc(CC)cc2)sc(C)c1C (configuration not stated)	0	3	.	.	2	97*	57
COc1ccc(C2=NN(C(=O)c3ccco3)C(c3cc4ccccc4nc3Cl)C2)cc1 (configuration not stated)	3	16	.	.	.	103*	71*
COC(=O)C1=C(C)N=C2SC(C)C(=O)N2C1c1ccc(C(=O)OC)cc1 (configuration not stated)	-1	-2	-5	-2	-1	34	.
Cc1cc(C)cc(Cn2c3ccc(NC(=O)NCCc4cccs4)cc3c(=O)n2C)c1	.	.	.	2	.	.	.
COc1ccc2c3c(cccc13)C(=O)N(O)C2=O	.	.	-2	-1	1	102*	108*
SMILES	CHOP UPR activ	UPR XBP1 act	TLR9-MyD88 block	NOD2-RIPK2 inh	TLR4-MyD88 BLA	CHOP inh	CHOP confirm
C[C@@H]1CN([C@@H](C)CO)C(=O)CCCn2nncc2CO[C@H]1CN(C)C(=O)C1CCCCC1	.	.	4	0	.	.	.
Clc1cccc(OCc2nc(-c3ccncc3)no2)c1	2	7	-4	5	-8	-10	.
Cc1cc(C)n(-c2nc(Nc3ccccc3C(F)(F)F)nc(-n3nc(C)cc3C)n2)n1	10	-7	13	18	3	105*	122*
Cc1ccc2[nH]c(O)c(N=NC(=O)CCc3ccccc3)c2c1Br	0	-3	4	6	-2	107*	83*
C/C(=N\N=C1\NC(=O)C(CC(=O)Nc2ccc(C)c(Cl)c2)S1)C(C)(C)C (configuration not stated)	-2	-1	6	-2	0	106*	107*
CN1CCN(c2nc3cc(N4CCOCC4)ccc3s2)CC1	.	.	5	-14	.	.	.
CCOc1cc(S(=O)(=O)Nc2ccccc2CC)ccc1Cl	-1	0	-7	7	4	102*	77*
N#Cc1ccc(CN2CCN(C(=O)C3CC(=O)N(c4ccc5c(c4)OCCO5)C3)CC2)cc1 (configuration not stated)	.	.	-3	-10	.	.	.
NC(N)=N/N=C/c1ccc(OCc2ccccc2Cl)cc1	5	6	6	2	4	97*	-14
COc1ccc(C2=CC(=O)C=CC2=O)cc1	.	.	.	.	.	103*	-79
N#CC1=C(N)C2=CCCC[C@H]2[C@H](c2ccc(Br)cc2)C1(C#N)C#N	.	.	2	3	6	99*	24
COc1ccc(NC(=S)NC(NC(=O)/C=C/c2ccccc2)C(Cl)(Cl)Cl)cc1 (configuration not stated)	17	17	1	-23	1	107*	122*
CCOc1ccc(C(=O)C(CCC(CN(C)C)C(=O)c2ccc(OCC)cc2)CN(C)C)cc1 (configuration not stated)	.	.	19	40*	10	106*	76*
Cc1cccc(NCC(=O)N/N=C\c2cccc(Oc3ccccc3)c2)c1	-1	0	-2	4	15	104*	81*
C=CCSc1nc2ccccc2n1C(=O)/C=C/c1cc(OC)c(OC)c(OC)c1	-1	-4	1	2	-16	111*	109*
C[C@H](CO)N1C[C@H](C)[C@H](CN(C)Cc2ccncc2)OCc2ccccc2-c2c(n(C)c3ccccc23)C1=O	.	.	-6	-4	.	.	.
O=C1CC(Sc2nnc(-c3ccccc3O)o2)C(=O)N1c1ccccc1 (configuration not stated)	-3	-12	-9	10	-5	7	.
OC(CNCCc1ccc(C(F)(F)F)cc1)COc1ccc2ccccc2c1 (configuration not stated)	0	0	-1	8	-9	108*	123*
Cc1ccc(-c2nc3cc(N)ccc3o2)cc1	-1	-2	2	11	-2	102*	60
